Screens: PubChem, The Scripps Research Institute Molecular Screening Center
NPY-Y1 antag = blocks the human neuropeptide Y Y1 receptor | P25929 | HEK293-CNG Y1 cells, membrane potential fluorescence; NPY at EC95, then isoproterenol | inhibition, % at 3.6 µM | hit rate 1% among 200,000 | AID 1040;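 active means inhibition above the campaign mean inhibition of all tested compounds plus 3 SD, cut at about 20% in these data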;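 further: 0% = DMSO wells given NPY plus isoproterenol and 100% = isoproterenol alone without NPY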
Target sequence (P25929 whole entry, looked up): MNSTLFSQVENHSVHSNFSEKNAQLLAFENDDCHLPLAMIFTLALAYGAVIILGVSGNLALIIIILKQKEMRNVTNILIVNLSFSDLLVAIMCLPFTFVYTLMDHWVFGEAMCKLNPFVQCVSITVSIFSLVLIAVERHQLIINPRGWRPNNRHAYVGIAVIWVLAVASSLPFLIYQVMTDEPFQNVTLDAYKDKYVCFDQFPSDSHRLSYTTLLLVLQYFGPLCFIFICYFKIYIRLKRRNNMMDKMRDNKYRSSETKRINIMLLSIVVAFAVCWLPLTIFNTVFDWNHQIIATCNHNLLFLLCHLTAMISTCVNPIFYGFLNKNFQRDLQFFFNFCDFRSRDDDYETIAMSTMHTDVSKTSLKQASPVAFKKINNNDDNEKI
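Material: HEK293 cells with Y1 receptor plus CNG channel; times: compound incubation 1 h at room temperature, readout 45 min post-stimulation; signal: fluorescence, membrane potential probe; read-out basis: fluorescence ratio normalized to % inhibition between controls; benchmarks: full-block control isoproterenol-only wells, zero-block control NPY plus isoproterenol wells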
NPY-Y2 PAM-ag = potentiators or agonists of human neuropeptide Y receptor Y2; P49146; cells expressing NPY-Y2, potentiator/agonist read-out; activation, % at 3.6 µM; hit rate 0.45% among 220,000; AID 1359; in the data active means activation above about 27%;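 further: cells stimulated with NPY near EC25 plus isoproterenol at EC100; 0% = vehicle plus submaximal agonist and 100% = vehicle plus saturating agonist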
Target sequence (P49146 whole entry, looked up): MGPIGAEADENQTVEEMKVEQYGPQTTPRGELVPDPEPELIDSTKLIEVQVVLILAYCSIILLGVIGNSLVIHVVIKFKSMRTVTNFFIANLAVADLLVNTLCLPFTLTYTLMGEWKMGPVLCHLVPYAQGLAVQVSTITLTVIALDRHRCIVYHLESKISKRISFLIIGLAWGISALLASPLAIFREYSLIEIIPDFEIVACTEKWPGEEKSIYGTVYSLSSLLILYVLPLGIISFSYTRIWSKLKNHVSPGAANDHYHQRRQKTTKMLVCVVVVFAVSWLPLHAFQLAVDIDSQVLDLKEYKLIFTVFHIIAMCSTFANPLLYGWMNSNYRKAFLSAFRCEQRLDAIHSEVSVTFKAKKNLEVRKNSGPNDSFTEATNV
NPY-Y1 PAM-ag = potentiators or agonists of human neuropeptide Y receptor Y1 | P25929 | activation, % at 3.6 µM | NPY-Y1 expressing cells, potentiator/agonist activation | AID 1304 | hit rate 0.37% among 220,000; in the data active means activation above about 33%, passing the limit was not always enough;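 further: cells stimulated with NPY at EC10 then isoproterenol at EC100; 0% = low agonist plus stimulus and 100% = saturating agonist plus stimulus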
NPY-Y2 antag = antagonists of human neuropeptide Y receptor Y2; NPY-Y2 expressing cells, antagonist mode; inhibition, % at 2.7 µM; hit rate 0.99% among 140,000; in the data active means inhibition above about 17%;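 further: 0% = vehicle with agonist challenge and 100% = reference antagonist with challenge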
NPY-Y2 confirm = confirmation of human NPY-Y2 receptor potentiators or agonists | shares compounds with NPY-Y2 PAM-ag | cell-based NPY-Y2 potentiator/agonist assay | activation, % at 3.6 µM | hit rate 20% among 450 | AID 1539; in the data active means activation above about 33%
NPY-Y1 counter = NPY-Y1 potentiation or agonism as NPY-Y2 counter-screen. hit rate 20% among 450. Y1 HEK293-CNG cells, membrane potential fluorescence. shares compounds with NPY-Y2 PAM-ag. AID 1651. activation, % at 3.6 µM; in the data active means activation above about 45%;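 further: cells stimulated with submaximal NPY then isoproterenol with phosphodiesterase inhibitor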
NPY-Y1 ag 2 = counter-screen for NPY-Y2 potentiators: agonists of human NPY-Y1. shares compounds with NPY-Y2 PAM-ag. HEK293 Y1-CNGC, membrane potential fluorescence, agonism. activation, % at 3.6 µM. hit rate 37% among 450. AID 1702;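 active means activation above the mean of DMSO-only control wells plus 3 SD, cut at about 18% in these data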;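 further: cells stimulated with 1 µM isoproterenol plus the PDE inhibitor Ro 20-1724; 0% = isoproterenol with DMSO and no NPY and 100% = 40 nM NPY; Y1 agonists lower the membrane potential dye signal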
CNGC inhibitor = cyclic nucleotide gated channel inhibition as counter-screen; HEK293-CNG parental, isoproterenol cAMP, membrane potential fluorescence; shares compounds with NPY-Y2 PAM-ag; hit rate 32% among 450; inhibition, % at 3.6 µM;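 active means inhibition above the control-well mean plus 3 SD of those wells, cut at about 22% in these data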;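 further: 0% = DMSO with isoproterenol and 100% = DMSO without isoproterenol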
NPY-Y2 ag 2 = NPY-Y2 agonism, counter-screen for Y2 potentiators. shares compounds with NPY-Y2 PAM-ag. HEK293 Y2/CNGC cells, membrane potential fluorescence, agonist mode. activation, % at 3.6 µM. hit rate 56% among 450. AID 1710;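 active means activation above the mean of solvent-only control wells plus 3 SD, cut at about 10% in these data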;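 further: cells stimulated by isoproterenol with no NPY added so direct agonism is tested; 0% = DMSO with isoproterenol alone and 100% = NPY at EC100 plus isoproterenol; agonism lowers probe fluorescence through less cAMP and CNG channel opening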
Starred values were filed as active, the others as inactive; nt = no result given. An excerpt weighted towards active compounds, which were near 1.8% of everything screened.

SMILES	NPY-Y1 antag	NPY-Y2 PAM-ag	NPY-Y1 PAM-ag	NPY-Y2 antag	NPY-Y2 confirm	NPY-Y1 counter	NPY-Y1 ag 2	CNGC inhibitor	NPY-Y2 ag 2
N#Cc1c(-c2ccc(F)cc2)cc(-c2ccccc2)nc1SCC(=O)NCC(=O)O	nt	71*	15	nt	-7	-2	-5	-11	2
O=C(CCCCCC(=O)N(CCO)CCO)N(CCO)CCO	-4	15	0	1	nt	nt	nt	nt	nt
O=C(NCCc1cccc(Cl)c1)c1ccc(Cl)c([N+](=O)[O-])c1	4	35*	27	4	20	32	22*	27*	26*
CCNC(=O)CSc1nnc(-c2ccccc2)n1-c1ccc(OCC)cc1	3	-15	6	-2	nt	nt	nt	nt	nt
COc1c2ccc(C(=O)NCCCCc3ccccc3)cc2nn1C	2	-7	-31	3	nt	nt	nt	nt	nt
COc1ccc(-n2nnnc2SCC(=O)NCCc2ccccc2)cc1OC	3	56*	14	nt	-2	-4	-1	5	17*
CN(C)CCN(C(=O)/C=C/c1cccs1)c1nc2c(F)cc(F)cc2s1	3	46*	29	2	94*	117*	104*	91*	105*
O=C(CC1C(=O)NCCN1C(=O)Nc1ccc(Cl)cc1)Nc1ccc(F)cc1 (configuration not stated)	-6	29*	34	nt	55*	75*	58*	57*	50*
Cc1ccc2c(c1)N(CC(=O)NC1CCC(C)CC1)C(=O)CO2 (configuration not stated)	4	1	-11	5	nt	nt	nt	nt	nt
CCC(C)(C)n1nnnc1C(c1ccccc1)N1CCN(Cc2ccccc2)CC1 (configuration not stated)	11	-14	-4	nt	nt	nt	nt	nt	nt
Cn1c(SCC(=O)Nc2cccc(S(=O)(=O)NC3=NCCCCC3)c2)nnc1-c1ccccc1	-4	4	4	nt	nt	nt	nt	nt	nt
Cc1ccc2nc(SC(C)C(=O)N3CCCC3)[nH]c2c1 (configuration not stated)	4	2	-10	1	nt	nt	nt	nt	nt
Cc1ccc(S(=O)(=O)NCC(=O)N/N=C/c2ccccc2O)cc1	2	-12	-5	nt	nt	nt	nt	nt	nt
COc1ccc(NS(=O)(=O)c2cnc[nH]2)cc1	0	30*	-3	nt	4	11	-4	2	8
NC(=O)c1ccc2nc(NC(=O)c3ccc(N)cc3)sc2c1	-5	31*	23	nt	11	14	18*	16	18*
CC(C)CC(NC(=O)c1ccc(Cl)cc1)C(=O)OCc1cc([N+](=O)[O-])cc2c1OCOC2 (configuration not stated)	-8	28*	22	2	0	-2	-10	-3	18*
Cc1ccc(C)c(Nc2nc(N)c3ccccc3n2)c1	0	36*	21	nt	64*	82*	44*	58*	55*
Cc1nc2ccc(C(=O)O)cc2c2c1CC(C)S2 (configuration not stated)	7	-6	-4	-1	nt	nt	nt	nt	nt
CCN(CC(=O)Nc1cc(Cl)ccc1OC)CC(=O)NC1CCS(=O)(=O)C1 (configuration not stated)	nt	1	13	nt	nt	nt	nt	nt	nt
CCOc1ccc(Br)cc1S(=O)(=O)Nc1ccccc1N1CCOCC1	7	6	30	2	nt	nt	nt	nt	nt
CCCC(=O)c1ccc(O)cc1O	nt	-4	5	nt	nt	nt	nt	nt	nt
O=C(NC1CCCC1)C(c1ccc(F)cc1)N(Cc1ccccc1Cl)C(=O)CCl (configuration not stated)	8	-4	24	-1	nt	nt	nt	nt	nt
Oc1ccc(-c2n[nH]c(C(F)(F)F)c2-c2ccccc2)c(O)c1	-3	53*	14	nt	17	-4	-13	4	15*
Cc1ccc(S(=O)(=O)N2CCN(CC(=O)N/N=C\c3ccc(Cl)c([N+](=O)[O-])c3)CC2)cc1	-4	27*	22	-3	14	20	14	25*	12*
O=C(NCCCn1ccnc1)Nc1ccc(Cl)cc1	-2	103*	32	-1	5	10	0	7	11*
SMILES	NPY-Y1 antag	NPY-Y2 PAM-ag	NPY-Y1 PAM-ag	NPY-Y2 antag	NPY-Y2 confirm	NPY-Y1 counter	NPY-Y1 ag 2	CNGC inhibitor	NPY-Y2 ag 2
O=C(Nc1ccccc1Cl)c1c(F)c(F)c(F)c(F)c1F	-13	32*	31	2	1	15	-3	12	16*
S=C(Nc1ccc(Nc2ccccc2)cc1)Nc1ccccn1	-12	33*	30	nt	19	3	10	4	14*
CN(C)C=Nc1ncc2c3ccccc3n(CCN(C)C)c2c1C#N	-3	101*	-37	2	-7	-11	-23	-12	-15
CCOC(=O)c1c(C)[nH]c(C(=O)COC(=O)c2ccc(O)cc2)c1C	nt	45*	8	nt	-9	-16	-13	-11	-3
O=C1CCC(C(=O)OCc2ccccc2)N1 (configuration not stated)	6	-21	1	1	nt	nt	nt	nt	nt
CCOC(=O)C1(CC2CCCCO2)CCN(Cc2ccc(OC)cc2F)CC1 (configuration not stated)	4	4	-11	nt	nt	nt	nt	nt	nt
COc1ccccc1CNC(=O)C1CCN(Cc2nc(-c3cccc(Cl)c3)oc2C)CC1	7	5	-6	2	nt	nt	nt	nt	nt
COC(=O)CN1C(=S)N(c2ccc(Cl)cc2)C(=O)C1CC(=O)Nc1ccc(Cl)cc1 (configuration not stated)	-11	55*	48	2	49*	72*	67*	60*	67*
CCCC(CCC)C(=O)Nc1c[nH]c(=O)[nH]c1=O	6	-14	2	-1	nt	nt	nt	nt	nt
COc1cc([N+](=O)[O-])cc2cc(C(=O)N3CCCC3)c(=O)oc12	-5	9	17	nt	nt	nt	nt	nt	nt
COc1ccc2c(c1)c(CC(=O)Nc1nnc(C3CC3)s1)c(C)n2C(=O)c1ccc(Cl)cc1	nt	49*	49	nt	12	10	21*	-4	12*
O=C(Nc1ccc(S(=O)(=O)Nc2nccs2)cc1)c1cc(-c2ccccc2Cl)nc2ccccc12	-2	34*	10	5	14	17	6	8	10
S=C(N/N=C/c1ccccc1Cl)Nc1ccccc1	10	-15	-34	5	nt	nt	nt	nt	nt
O=C(N/N=C\c1ccc(Cl)cc1)C1=NOC2COC3(CCN(c4ccc([N+](=O)[O-])cc4)CC3)OCC12 (configuration not stated)	nt	45*	13	nt	10	-13	16	8	27*
CCCOc1ccc(CCC(=O)N/N=C/c2ccco2)cc1	nt	100*	8	nt	2	3	-5	1	6
CC(C)c1nnc(NC(=O)CCC(=O)Nc2ccc(F)cc2)s1	-2	3	4	1	nt	nt	nt	nt	nt
Cc1ccc(C)c(N2CCN(C(=O)CN3C(=S)NC(C)(C)CC3C)CC2)c1 (configuration not stated)	1	-14	21	nt	nt	nt	nt	nt	nt
COCC1CCN(C(=O)c2cc(COc3ccc4ncccc4c3)on2)CC1	15	21	-21	nt	nt	nt	nt	nt	nt
CCC(=O)N(Cc1ccco1)c1nc(-c2ccccc2)cs1	10	8	-11	10	nt	nt	nt	nt	nt
COc1ccc(NS(=O)(=O)c2cc(NC(=O)CCSc3ccccc3)ccc2OC)cc1	-5	11	21	2	nt	nt	nt	nt	nt
Fc1cccc(Cc2noc(CN3CCSCC3)n2)c1	1	-14	-16	nt	nt	nt	nt	nt	nt
